Usually inhibition stands for the share of the control response that was lost under treatment. Broadly, the IC50 is the midpoint of a concentration-inhibition curve. High values mean weaker potency, low ones greater potency.

The record followed here is ChEMBL document CHEMBL1152146, “Non-nucleoside inhibitors of the hepatitis C virus NS5B RNA-dependant RNA polymerase: 2-aryl-3-heteroaryl-1,3-thiazolidin-4-one derivatives” (Bioorg Med Chem Lett, 2008).

Test [1] deals with Replicase polyprotein 1ab (Severe acute respiratory syndrome-related coronavirus) (UniProt P0C6X7). Nature of the test: Inhibition of SARS coronavirus nsp12 at 0.5 mM.
In a further test the test system is Escherichia coli. Nature of the test: Inhibition of Escherichia coli DNA polymerase 1 Klenow fragment at 0.5 mM.
Test [2] deals with Hepatitis C virus. Nature of the test: Inhibition of HCV 1b NS5B Cdelta21 polymerase at 0.25 mM relative to control. Further details: species or system Hepatitis C virus subtype 1b. In a few lines:
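His-tagged NS5BCΔ21 (genotype 1b) RdRp assay with compound at 0.25 mM and DMSO constant at 10%. Activity without inhibitor, after subtraction of residual background, set as 100%. Values are the mean of at least three independent measurements.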

Test [3] deals with Hepatitis C virus. Nature of the test: Inhibition of HCV 1b NS5B Cdelta21 polymerase. Also noted: species or system Hepatitis C virus subtype 1b. In a few lines: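 N-terminal His-tagged NS5B lacking the C-terminal 21 residues (genotype 1b). RdRp activity read as total incorporation of radiolabeled UTP on poly rA/U12. IC50 taken from dose–response curves of 8–12 concentrations, run in duplicate in two independent experiments. DMSO held at 10% in all reactions.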

On to `O=C1CSC(c2ccc(-c3ccnc4ccccc34)cc2)N1c1ccccn1` (stereo not given), for which the inhibition (in test [1]; in the test on Escherichia coli) was less than 50% each time. In the test on Hepatitis C virus [2], the inhibition at 250 µM was 62.2%.

Regarding `CCc1nnc(N2C(=O)CSC2c2c(F)cccc2F)s1` (stereo not given), the inhibition in test [1] was less than 50%.

As for `O=C1CSC(c2c(Br)cccc2Br)N1Cc1cccs1` (stereo not given), the inhibition (in test [1]; in the test on Escherichia coli) was less than 50% throughout. The compound also gave an inhibition at 250 µM with Hepatitis C virus [2] of 62.3%.

As for `Cc1cc(C(F)(F)F)nc(N2C(=O)CSC2c2c(Cl)cccc2Cl)n1` (stereo not given), the inhibition (in test [1]; in the test with Escherichia coli) was less than 50% throughout. In addition, in the test with Hepatitis C virus [2], 250 µM produced 72.1% inhibition.

Take `O=C1CSC(c2ccc(F)cc2)N1c1ccccn1` (stereo not given): the inhibition (in test [1]; with Escherichia coli) was less than 50% throughout. Also, in the test with Hepatitis C virus [2], the inhibition at 250 µM stood at 98%. This compound also yielded an IC50 in the test with Hepatitis C virus [3] of 31.9 µM.

Consider `CC1SC(c2c(Cl)cccc2Cl)N(c2ccccn2)C1=O` (stereo not given), for which the inhibition (in test [1]; in the test with Escherichia coli) was less than 50% each time. Also, at 250 µM the inhibition in the test with Hepatitis C virus [2] was 73%.

`O=C1CSC2(CCN(Cc3ccccc3)CC2)N1c1ccccn1`: the inhibition (in test [1]; in the test on Escherichia coli) was less than 50% in each case. Besides, in the test with Hepatitis C virus [2], the inhibition at 250 µM is 85.6%. The same compound returned an IC50 in the test on Hepatitis C virus [3] of 71.9 µM.

Turning to `O=C(NN1C(=O)CSC1c1ccccc1F)c1cc(-c2ccc(F)cc2F)ccc1O` (stereo not given), in test [1], the inhibition was less than 50%. The compound also yielded an inhibition at 250 µM in the test with Hepatitis C virus [2] of 92.4%. The compound further came in with a concentration for half-maximal inhibition (IC50) with Hepatitis C virus [3] of 48 µM.

As to `COc1cc(O)c2c(c1)oc(=O)c1c3cc(O)c(O)cc3oc21` [WEDELOLACTONE], in the test on Hepatitis C virus [3], the midpoint of inhibition, the IC50, lay at 36.1 µM.

Take `Cc1cccc(N2C(=O)CSC2c2ccc(-c3cccnc3)cc2)n1` (stereo not given): the inhibition (in test [1]; with Escherichia coli) was less than 50% throughout. The compound also returned an inhibition at 250 µM in the test with Hepatitis C virus [2] of 64.2%.

With `Cc1cc(-c2ccccc2)nc(N2C(=O)CSC2c2c(Cl)cccc2Cl)n1` (stereo not given), the inhibition (in test [1]; in the test on Escherichia coli) was less than 50% throughout. This compound returned an inhibition at 250 µM in the test with Hepatitis C virus [2] of 63.6%.

Turning to `Cc1cc(C(F)(F)F)nc(N2C(=O)CSC2c2c(F)cccc2Cl)n1` (stereo not given), the inhibition (in test [1]; in the test on Escherichia coli) was less than 50% throughout. For the same compound, the inhibition at 250 µM in the test on Hepatitis C virus [2] came to 63.6%.

As for `O=C1CSC(c2c(Cl)cccc2Cl)N1c1nc(-c2ccccc2)cc(C(F)(F)F)n1` (stereo not given), the inhibition (in test [1]; in the test with Escherichia coli) was less than 50% throughout. The same compound gave an inhibition at 250 µM with Hepatitis C virus [2] of 66.4%.

Take `CC1SC(c2c(Cl)cccc2Cl)N(Cc2cccnc2)C1=O` (stereo not given): the inhibition (in test [1]; in the test on Escherichia coli) was less than 50% throughout. In the test on Hepatitis C virus [2], this compound showed an inhibition at 250 µM of 95.6%. In the test with Hepatitis C virus [3], inhibition was half-maximal at 41.8 µM (IC50).

As for `O=C1CSC(c2c(F)cccc2Cl)N1c1nc(-c2ccccc2)cc(-c2ccccc2)n1` (stereo not given), the inhibition (in test [1]; in the test with Escherichia coli) was less than 50% in each case. The compound further had an inhibition at 250 µM in the test with Hepatitis C virus [2] of 70.6%.

Take `Cc1cccc(N2C(=O)CSC2c2ccc(N(C)C)cc2)n1` (stereo not given): the inhibition (in test [1]; in the test with Escherichia coli) was less than 50% each time. Also, at 250 µM the inhibition in the test on Hepatitis C virus [2] was 84.7%. Inhibition with Hepatitis C virus [3] was half-maximal at 79.4 µM (IC50).

As for `CC1SC(c2c(Cl)cccc2Cl)N(Cc2ccco2)C1=O` (stereo not given), the inhibition (in test [1]; in the test on Escherichia coli) was less than 50% throughout. In the test with Hepatitis C virus [2], the inhibition at 250 µM was 97.8%. It took 32.2 µM to reach half-maximal inhibition in the test with Hepatitis C virus [3] (IC50).

In the case of `O=C1CSC(c2c(Cl)cccc2Cl)N1Cc1ccco1` (stereo not given), the inhibition (in test [1]; in the test with Escherichia coli) was less than 50% in each case. For the same compound, the inhibition at 250 µM with Hepatitis C virus [2] was determined as 72.3%.

In the case of `O=C1CSC(c2c(F)cccc2Cl)N1c1ccc2ccccc2n1` (stereo not given), the inhibition (in test [1]; in the test on Escherichia coli) was less than 50% each time. Further, 250 µM produced 60% inhibition in the test on Hepatitis C virus [2].

Consider `O=C1CSC(c2c(F)cccc2F)N1c1nc(-c2ccccc2)cc(-c2ccccc2)n1` (stereo not given), for which the inhibition (in test [1]; in the test on Escherichia coli) was less than 50% throughout. Moreover, at 250 µM the inhibition in the test on Hepatitis C virus [2] was 73.3%.

Turning to `Cc1cc(C(F)(F)F)nc(N2C(=O)CSC2c2c(Br)cccc2Br)n1` (stereo not given), the inhibition (in test [1]; with Escherichia coli) was less than 50% throughout. This compound also displayed an inhibition at 250 µM with Hepatitis C virus [2] of 76.3%.

Take `O=C1CSC(c2c(Cl)cccc2Cl)N1Cc1cccnc1` (stereo not given): the inhibition (in test [1]; in the test with Escherichia coli) was less than 50% in each case. This compound had an inhibition at 250 µM in the test with Hepatitis C virus [2] of 75.6%.

As for `O=C1CSC(c2c(Cl)cccc2Cl)N1c1nc(-c2ccccc2)cc(-c2ccccc2)n1` (stereo not given), the inhibition (in test [1]; in the test with Escherichia coli) was less than 50% in each case. The inhibition at 250 µM in the test on Hepatitis C virus [2] was found to be 73.1%.

Take `CN(C)c1ccc(C2SCC(=O)N2c2ccccn2)cc1` (stereo not given): the inhibition (in test [1]; in the test with Escherichia coli) was less than 50% each time. In the test with Hepatitis C virus [2], the inhibition at 250 µM was 76.4%.

For `Cc1cc(-c2ccccc2)nc(N2C(=O)CSC2c2c(F)cccc2Cl)n1` (stereo not given), the inhibition (in test [1]; in the test on Escherichia coli) was less than 50% each time. The compound also came in with an inhibition at 250 µM with Hepatitis C virus [2] of 65.5%.

`O=C1CCSC(c2c(Cl)cccc2Cl)N1Cc1ccco1` (stereo not given): the inhibition (in test [1]; in the test on Escherichia coli) was less than 50% each time. The inhibition at 250 µM in the test on Hepatitis C virus [2] was 94.2%. This compound returned a half-inhibitory concentration (IC50) in the test on Hepatitis C virus [3] of 52.6 µM.
